The results in this text go back to ChEMBL document CHEMBL2417442, “Modulation of αvβ₃- and α₅β₁-integrin-mediated adhesion by dehydro-β-amino acids containing peptidomimetics” (Eur J Med Chem, 2013).

Calls of active or inactive are those of the source. The rule behind the calls is not given here.

The target of assay [1] is T1, Integrin alpha-5/beta-1 (Homo sapiens, UniProt P05556+P08648). Description: Inhibition of alpha5beta1 integrin-mediated human K562 cell adhesion to fibronectin incubated for 30 mins before plating measured after 1 hr. Format: protein-complex assay. Summed up: (§1)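 Cells pre-incubated with a range of compound concentrations for 30 min at room temperature. Then 50000 cells/well plated on fibronectin (10 µg/mL) coated overnight at 4°C and left 1 h at room temperature. After PBS washes, adherent cells were quantified by hexosaminidase activity: 4-nitrophenyl-N-acetyl-β-D-glucosaminide in citrate buffer pH 5 with Triton X-100, stopped with glycine/EDTA pH 10.4, read at 405 nm. Quadruplicates, at least three repeats; IC50 fitted.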
Target sequence in this assay (P05556 21-798 limits assumed): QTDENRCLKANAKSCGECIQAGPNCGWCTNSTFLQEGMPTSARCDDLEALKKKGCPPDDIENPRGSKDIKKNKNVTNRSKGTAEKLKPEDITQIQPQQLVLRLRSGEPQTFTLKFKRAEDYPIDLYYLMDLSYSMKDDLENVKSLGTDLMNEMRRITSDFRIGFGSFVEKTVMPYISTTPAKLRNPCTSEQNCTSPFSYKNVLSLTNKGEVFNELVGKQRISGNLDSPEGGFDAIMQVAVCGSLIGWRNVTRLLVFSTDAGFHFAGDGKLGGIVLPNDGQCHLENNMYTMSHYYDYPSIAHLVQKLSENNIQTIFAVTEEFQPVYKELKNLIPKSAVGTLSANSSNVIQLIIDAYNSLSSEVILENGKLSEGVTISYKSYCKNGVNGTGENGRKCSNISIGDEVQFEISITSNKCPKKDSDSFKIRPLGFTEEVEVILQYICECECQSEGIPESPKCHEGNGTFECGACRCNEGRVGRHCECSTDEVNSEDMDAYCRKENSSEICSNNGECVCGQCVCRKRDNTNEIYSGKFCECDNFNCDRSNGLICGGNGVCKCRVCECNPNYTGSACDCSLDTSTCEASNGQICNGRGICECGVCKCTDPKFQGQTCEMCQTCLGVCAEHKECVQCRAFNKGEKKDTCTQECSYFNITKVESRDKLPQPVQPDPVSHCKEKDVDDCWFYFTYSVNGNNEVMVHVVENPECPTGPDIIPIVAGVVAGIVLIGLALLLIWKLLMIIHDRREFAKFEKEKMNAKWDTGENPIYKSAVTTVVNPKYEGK
Target sequence in this assay (P08648 42-894 limits assumed): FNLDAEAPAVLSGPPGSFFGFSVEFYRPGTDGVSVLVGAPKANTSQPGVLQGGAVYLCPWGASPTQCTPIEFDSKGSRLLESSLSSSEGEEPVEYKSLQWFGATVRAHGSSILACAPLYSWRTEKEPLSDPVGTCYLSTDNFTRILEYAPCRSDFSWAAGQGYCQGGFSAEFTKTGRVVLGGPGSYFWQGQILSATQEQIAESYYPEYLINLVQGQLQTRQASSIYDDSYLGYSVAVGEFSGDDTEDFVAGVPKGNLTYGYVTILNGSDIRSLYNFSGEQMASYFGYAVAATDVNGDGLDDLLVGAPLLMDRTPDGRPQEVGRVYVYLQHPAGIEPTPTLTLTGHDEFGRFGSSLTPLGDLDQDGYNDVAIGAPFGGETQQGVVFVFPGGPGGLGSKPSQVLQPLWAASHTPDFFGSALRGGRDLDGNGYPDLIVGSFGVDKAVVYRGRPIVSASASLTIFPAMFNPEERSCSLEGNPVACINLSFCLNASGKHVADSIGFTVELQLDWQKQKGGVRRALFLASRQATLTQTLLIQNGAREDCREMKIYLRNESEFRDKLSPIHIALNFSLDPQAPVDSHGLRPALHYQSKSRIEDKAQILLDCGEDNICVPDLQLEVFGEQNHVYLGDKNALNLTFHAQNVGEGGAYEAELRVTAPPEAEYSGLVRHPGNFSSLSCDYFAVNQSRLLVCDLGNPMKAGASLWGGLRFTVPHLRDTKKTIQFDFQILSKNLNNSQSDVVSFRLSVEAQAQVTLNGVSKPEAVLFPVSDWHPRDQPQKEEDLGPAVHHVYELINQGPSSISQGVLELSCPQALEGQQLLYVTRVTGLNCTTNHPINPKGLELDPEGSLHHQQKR
Target sequence in this assay (P08648 895-1049 limits assumed): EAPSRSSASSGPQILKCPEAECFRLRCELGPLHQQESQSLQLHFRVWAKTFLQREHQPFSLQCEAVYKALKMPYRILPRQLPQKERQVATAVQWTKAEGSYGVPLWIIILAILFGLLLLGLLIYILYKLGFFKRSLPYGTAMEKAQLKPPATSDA

Assay [2] has as its target T2, Integrin alpha-V/beta-3 (Homo sapiens, UniProt P05106+P06756). Description: Inhibition of alphaVbeta3 integrin-mediated human SK-MEL-24 cell adhesion to fibronectin incubated for 30 mins before plating measured after 1 hr. The format is protein-complex assay. Summed up:
as §1
Target sequence in this assay (P05106 27-788 limits assumed): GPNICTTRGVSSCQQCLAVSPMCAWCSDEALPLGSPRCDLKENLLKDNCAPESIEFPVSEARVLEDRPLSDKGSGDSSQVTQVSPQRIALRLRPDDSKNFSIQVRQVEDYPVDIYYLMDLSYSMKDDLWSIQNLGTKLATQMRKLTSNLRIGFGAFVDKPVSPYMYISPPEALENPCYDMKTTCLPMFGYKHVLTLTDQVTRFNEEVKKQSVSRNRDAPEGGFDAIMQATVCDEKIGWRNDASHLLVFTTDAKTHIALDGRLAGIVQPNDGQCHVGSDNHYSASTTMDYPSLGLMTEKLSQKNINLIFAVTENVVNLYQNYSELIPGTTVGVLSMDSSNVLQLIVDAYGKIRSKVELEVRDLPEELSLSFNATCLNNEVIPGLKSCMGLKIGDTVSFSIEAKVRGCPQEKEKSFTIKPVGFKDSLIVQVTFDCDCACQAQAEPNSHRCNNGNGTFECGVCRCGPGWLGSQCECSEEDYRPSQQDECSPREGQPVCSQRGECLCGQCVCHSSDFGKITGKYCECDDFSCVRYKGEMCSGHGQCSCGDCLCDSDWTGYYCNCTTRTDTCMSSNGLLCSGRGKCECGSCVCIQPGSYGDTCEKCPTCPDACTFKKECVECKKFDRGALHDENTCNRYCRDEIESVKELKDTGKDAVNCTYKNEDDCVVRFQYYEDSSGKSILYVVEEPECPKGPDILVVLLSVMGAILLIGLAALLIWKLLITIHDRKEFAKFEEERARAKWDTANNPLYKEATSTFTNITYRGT
Target sequence in this assay (P06756 31-889 limits assumed): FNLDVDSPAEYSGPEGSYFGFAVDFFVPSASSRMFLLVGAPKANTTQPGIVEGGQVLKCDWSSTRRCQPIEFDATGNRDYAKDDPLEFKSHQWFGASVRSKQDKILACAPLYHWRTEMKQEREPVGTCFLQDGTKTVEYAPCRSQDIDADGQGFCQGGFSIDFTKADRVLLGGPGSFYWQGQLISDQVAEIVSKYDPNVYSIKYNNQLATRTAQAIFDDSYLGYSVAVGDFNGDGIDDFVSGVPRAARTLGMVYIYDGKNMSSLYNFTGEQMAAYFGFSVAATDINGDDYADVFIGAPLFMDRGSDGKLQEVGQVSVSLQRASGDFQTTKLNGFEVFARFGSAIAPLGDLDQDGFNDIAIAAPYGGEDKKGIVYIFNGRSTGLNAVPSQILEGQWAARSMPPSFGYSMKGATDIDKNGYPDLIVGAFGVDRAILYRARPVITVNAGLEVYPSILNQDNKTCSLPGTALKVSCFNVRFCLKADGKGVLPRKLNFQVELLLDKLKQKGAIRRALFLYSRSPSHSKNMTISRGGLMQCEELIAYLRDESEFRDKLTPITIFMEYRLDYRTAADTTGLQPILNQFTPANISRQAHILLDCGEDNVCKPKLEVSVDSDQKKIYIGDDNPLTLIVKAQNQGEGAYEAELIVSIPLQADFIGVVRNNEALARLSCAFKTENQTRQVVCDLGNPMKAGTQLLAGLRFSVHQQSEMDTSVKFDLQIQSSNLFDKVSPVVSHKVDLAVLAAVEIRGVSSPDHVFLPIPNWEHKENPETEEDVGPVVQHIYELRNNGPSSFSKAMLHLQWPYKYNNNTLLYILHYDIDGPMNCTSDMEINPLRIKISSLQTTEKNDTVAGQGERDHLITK
Target sequence in this assay (P06756 891-1048 limits assumed): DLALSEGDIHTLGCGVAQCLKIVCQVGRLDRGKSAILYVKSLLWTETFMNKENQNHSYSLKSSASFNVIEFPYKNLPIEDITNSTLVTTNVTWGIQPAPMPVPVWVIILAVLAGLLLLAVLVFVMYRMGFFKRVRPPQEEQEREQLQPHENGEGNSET

The target in assay [3] is T1, Integrin alpha-5/beta-1. Description: Inhibition of alpha5beta1 integrin in human K562 cells assessed as inhibition of fibronectin-induced ERK1/2 phosphorylation at 10 uM incubated for 60 mins prior to fibronectin challenge measured after 60 mins by Western blotting analysis. Format: cell-based. Summed up: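 K562 cells, PMA-differentiated (25 ng/mL for 40 h), then serum-starved 16 h in RPMI-1640 with 1% FBS. Compound at 10 µM for 60 min in suspension, then plated 60 min on fibronectin (10 µg/ml)-coated, 1% BSA-blocked plates. Suspension cells served as control and PMA 65 nM as positive control. Lysates run on 12% SDS-PAGE and blotted for phospho- and total ERK1/2. pERK normalized to total ERK by densitometry; mean ± SEM, n=6.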
Background: A western blot detects proteins with antibodies after separation by electrophoresis.

For assay [4], the target named is T2, Integrin alpha-V/beta-3. Description: Inhibition of alphaVbeta3 integrin in human DAOY cells assessed as inhibition of fibronectin-induced ERK1/2 phosphorylation at 10 uM incubated for 30 mins prior to fibronectin challenge measured after 90 mins by Western blotting analysis. The format is cell-based. Summed up: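 DAOY medulloblastoma cells serum-starved 16 h in DMEM, detached, then given compound at 10 µM for 30 min. Plated 90 min on fibronectin (10 µg/ml)-coated, BSA-blocked plates; suspension cells as control. Lysed with phosphatase inhibitors, separated on 12% SDS-PAGE and immunoblotted for phospho-ERK1/2 and total ERK1/2.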

Assay [5] has as its target T2, Integrin alpha-V/beta-3. As to the kind of experiment: Inhibition of alphaVbeta3 integrin-mediated human DAOY cell adhesion to fibronectin incubated for 30 mins before plating measured after 1 hr. The format is protein-complex assay. Summed up: as §1

For the compound H-GRGDNP-OH, the concentration for half-maximal inhibition (IC50) at Integrin alpha-5/beta-1 [1] was over 100 µM; at Integrin alpha-V/beta-3 [2], 0.23 µM.
For the compound `C/C=C(\C(=O)NCC(=O)O)C(NCc1ccc(NC(=O)CN)cc1)C(C)C` (configuration not stated), the inhibition entry at Integrin alpha-5/beta-1 [3], at Integrin alpha-V/beta-3 [4] and at Integrin alpha-V/beta-3 [5] was “Active” throughout. Moreover, the figures for the IC50 against Integrin alpha-5/beta-1 [1] and at Integrin alpha-V/beta-3 [2] were 0.17 µM and 0.27 µM, respectively.
In the case of `C/C=C(\C(=O)O)C(NCc1ccc(N)cc1)C1CCCCC1` (configuration not stated), the IC50 on Integrin alpha-5/beta-1 [1] was 2.1 µM; against Integrin alpha-V/beta-3 [2], 0.83 µM.
Take `C/C=C(\C(=O)O)C(NCc1ccc(N)cc1)C(C)C` (configuration not stated): the IC50 turned out to be 9.8 µM against Integrin alpha-5/beta-1 [1] and 1.49 µM against Integrin alpha-V/beta-3 [2].
Consider `C/C=C(\C(=O)O)C(C)NCc1ccc(N)cc1` (configuration not stated), for which the results for the IC50 against Integrin alpha-5/beta-1 [1] and on Integrin alpha-V/beta-3 [2] were 0.019 µM and over 100 µM, respectively.
In the same order, the values of `CCCN(C(=O)CC(=O)O)C1=C(C)CC(c2ccccc2)N([C@@H](C)c2ccc(N)cc2)C1=O` (some centres not stated) are 0.057 µM and 0.071 µM.
On to `C/C=C(\C(=O)NCC(=O)O)C(NCc1ccc(N)cc1)C(C)C` (configuration not stated), for which the values for the IC50 against Integrin alpha-5/beta-1 [1] and against Integrin alpha-V/beta-3 [2] were 0.22 µM and 2 µM, respectively.
For the compound H-GRGDTP-OH, the values for the IC50 against Integrin alpha-5/beta-1 [1] and at Integrin alpha-V/beta-3 [2] were 0.93 µM and 0.00062 µM, respectively.
In the case of `CC1=C(C(=O)NCc2ccc(N)cc2)C(C(C)C)N(C(=O)CC(=O)O)O1` (configuration not stated), the figures for the IC50 against Integrin alpha-5/beta-1 [1] and on Integrin alpha-V/beta-3 [2] were 1.05 µM and 8.8 µM, respectively.
On the same counts, the results for `C/C=C1\C(=O)N(CC(=O)O)C(=O)N(Cc2ccc(NC(=O)CN)cc2)C1C(C)C` (configuration not stated) are over 100 µM and over 100 µM.
For `C/C=C(\C(=O)NCC(=O)O)C(C)NCc1ccc(N)cc1` (configuration not stated), the inhibition entry on Integrin alpha-V/beta-3 [4] and at Integrin alpha-V/beta-3 [5] was “Active” each time. Also, the IC50 against Integrin alpha-5/beta-1 [1] amounted to 9.8 µM; against Integrin alpha-V/beta-3 [2] it was 0.12 µM.

For orientation: IC50 means the midpoint of a concentration-inhibition curve. Lower therefore signals inhibition by little substance.
